# Screening results from PubChem.
# Most compounds without a hit are left out; they make up all but 1.5% or so of the library.
# NTR1 ag: agonists of human NTR1, primary screen, imaging, U2OS cells, beta-arrestin-GFP, high content; Neurotensin receptor type 1 (Homo sapiens), P30989; NTR1-U2OS beta-arrestin-GFP spot imaging, agonist mode; activation, % at 20 µM; hit rate 0.17% among 330,000;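 active means activation at or above 40% of the spot to cytoplasm intensity ratio, with at least 20 cells analyzed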;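 further: 0% = DMSO without peptide and 100% = 100 nM NTR1 peptide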
# CXCR6 inh: CXCR6 receptor inhibitors, primary screen, cell-based, beta-arrestin, luminescence, CHO-K1 PathHunter, 1536-well; C-X-C chemokine receptor type 6 (Homo sapiens), O00574; inhibition, % at 20 µM; hit rate 0.36% among 360,000; AID 602244, 2012; in the data active means inhibition above about 34%, passing the limit was not always enough;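 further: antagonist mode with CXCL16 agonist at 10 nM final; 0% = 10 nM CXCL16 with DMSO and 100% = unstimulated wells without agonist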
# CCR6 antag: CCR6 receptor antagonists, primary screen, cell-based, CHO-K1, luminescence, beta-arrestin, uHTS; C-C chemokine receptor type 6 (Homo sapiens), P51684; hit rate 0.49% among 340,000; CHO-K1 CCR6 PathHunter beta-arrestin, CCL20-stimulated; inhibition, % at 20 µM;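 active means compounds whose inhibition of the agonist-driven luminescence signal at 20 µM reaches about 50%, limit read from the data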;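 further: cells stimulated with CCL20 at 14 nM final; plate controls were DMSO with CCL20 for no effect and DMSO without agonist for full effect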
# HTR2A ag: mouse Htr2a agonists via beta-arrestin recruitment, primary screen, cell-based, luminescence; 5-hydroxytryptamine receptor 2A (Mus musculus), P35363; CHO-K1 mHTR2A beta-arrestin complementation; percent of 30 µM serotonin response; activation, % at 7.6 µM; hit rate 0.66% among 360,000;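 active means activation above a run cutoff, the mean activation of all tested compounds plus 3 SD, cut at about 14% in these data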;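 further: 0% = plate median of compound wells and 100% = 30 µM serotonin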
# Target sequence (P35363 whole entry, looked up): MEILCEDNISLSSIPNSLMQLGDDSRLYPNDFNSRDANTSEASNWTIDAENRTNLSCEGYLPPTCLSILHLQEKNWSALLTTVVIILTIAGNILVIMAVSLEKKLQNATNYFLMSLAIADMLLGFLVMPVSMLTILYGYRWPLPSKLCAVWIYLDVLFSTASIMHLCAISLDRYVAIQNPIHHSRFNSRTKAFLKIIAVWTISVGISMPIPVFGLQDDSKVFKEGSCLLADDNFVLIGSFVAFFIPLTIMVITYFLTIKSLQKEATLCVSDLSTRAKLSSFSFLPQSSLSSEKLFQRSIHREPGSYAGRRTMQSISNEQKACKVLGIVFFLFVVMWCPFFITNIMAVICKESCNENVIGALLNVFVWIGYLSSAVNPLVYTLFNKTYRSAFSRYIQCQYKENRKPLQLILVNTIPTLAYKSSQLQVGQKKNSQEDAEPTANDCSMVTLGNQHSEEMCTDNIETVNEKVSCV
# APJ antagonist: antagonists of human apelin receptor APJ, primary screen, CHO-K1 cells, beta-arrestin complementation, luminescence; inhibition, % at 20 µM; AID 2521, 2010; hit rate 0.32% among 330,000;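 active means inhibition above about 40% at 20 µM, limit read from the data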;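 further: cells challenged with 10 nM apelin-13 agonist together with compound; plate controls were apelin-13 plus DMSO wells for no effect and DMSO wells lacking apelin-13 for full effect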
# APJ ag: agonists of human apelin receptor APJ, primary screen, CHO-K1 cells, PathHunter beta-arrestin, luminescence | P35414 | 0% DMSO wells, 100% apelin | activation, % at 20 µM | hit rate 0.11% among 330,000 | AID 2520, 2010;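 active means activation more than six SD over the plate average, tested at 20 µM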;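 further: 0% = DMSO alone and 100% = apelin-13 at 10 nM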
#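 Test system: CHO-K1 APJ beta-arrestin complementation cell line | Compound: Single test compound dose, 20 µM final, 1% DMSO | Incubation: Compound 90 min 25 °C, reagent 1 h | Measured by: beta-gal luminescence | Read-out basis: APJ–arrestin association signal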
# CXCR6 antag conf: CXCR6 receptor antagonists, confirmation, cell-based, single concentration, beta-arrestin, luminescence | AID 602409, 2012 | shares compounds with CXCR6 inh | hit rate 65% among 700 | inhibition, % at 20 µM | CHO-K1 CXCR6 PathHunter beta-arrestin;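 active means mean inhibition over four retests above 40%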;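 further: receptor stimulated with 10 nM CXCL16 agonist; beta-galactosidase fragment complementation upon beta-arrestin recruitment to receptor; plate controls were CXCL16 plus DMSO for no effect and DMSO without CXCL16 for full effect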
# * hit, by the source's call; . = no result given.
SMILES,NTR1 ag,CXCR6 inh,CCR6 antag,HTR2A ag,APJ antagonist,APJ ag,CXCR6 antag conf
O=[N+]([O-])c1ccc(Sc2nc3ccccc3o2)c([N+](=O)[O-])c1,13.3,43.4*,43.3,2.3,-77.7,9.2,45.8*
COc1ccc(Nc2ncccc2C(=O)O)cc1,-0.7,69.5*,-34.6,-2.8,-1.4,0.5,17.4
Cc1sc(-c2ccccn2)nc1OC(=O)c1ccc(Cl)c(Cl)c1,4.3,1.4,-1.2,-0.1,25.9,-2.0,.
Cc1nc2ccc(NS(=O)(=O)c3ccc(F)c(F)c3F)cc2s1,4.4,-9.3,11.3,0.0,4.8,-2.6,.
O=C(/C=C/c1ccco1)NCCc1ccccc1,1.3,11.1,21.9,2.0,18.9,-0.5,.
CCc1ccc(CN2CCN(c3ncccn3)CC2)cc1,0.6,8.8,5.0,8.3,1.7,1.2,.
O=Cc1s/c(=N\S(=O)(=O)c2ccccc2)n(CCCCl)c1Cl,.,97.7*,105.0*,1.4,.,.,104.4*
O=C(c1ccc(-n2nc(C(F)(F)F)c3c2CCCC3)cc1)N1CCOCC1,-0.5,47.4*,18.1,6.5,-2.3,-1.7,-13.6
CCOc1cc(Br)c(Br)c(C=Nc2ccc(NC(C)=O)cc2)c1O,4.8,41.5*,18.9,-4.8,31.3,-4.7,69.5*
COc1cc2c(cc1OC)CN(c1nc(CN3CCCCC3)nc3sc4c(c13)CCCC4)CC2,12.3,8.8,2.8,-1.9,14.9,-5.7,.
C#CCOCCOCCOCCNc1nc(N2CCOCC2)nc(N2CCN(C(=O)CCCCCCCCCCNC(=O)[C@@H]([C@H](C)CC)n3cc(CCCCCN)nn3)CC2)n1,7.6,1.0,13.4,6.6,13.8,0.5,.
CCC(=O)OCCNc1cc(SCCC(=O)OC)c2nonc2c1[N+](=O)[O-],5.3,58.5*,63.7*,4.1,19.9,-14.2,58.9*
COc1cc(CC(=O)Nc2c(-c3ccccc3)[nH][nH]c2=O)cc(OC)c1,.,.,.,-0.8,.,.,.
CCC(=O)OCCNc1cc(Sc2nccn2C)c2nonc2c1[N+](=O)[O-],.,102.0*,111.6*,-2.8,.,.,104.2*
COC(=O)[C@H](CCSC)NC(=O)Nc1ccc(OC)cc1OC,0.9,77.2*,-1.0,-0.9,24.7,-3.0,-1.9
C=CCN(CC=C)C(=S)NC(=O)c1ccc(-c2ccccc2)cc1,2.8,52.8*,.,-3.7,20.4,-6.0,72.8*
C[n+]1c(/C=C/c2ccc(O)cc2)ccc2ccccc21,0.2,10.7,14.9,1.9,23.5,-3.9,.
CCc1nnc(NS(=O)(=O)c2ccc(Nc3ccc([N+](=O)[O-])c4nonc34)cc2)s1,0.1,48.2*,72.7*,-9.7,65.2*,-8.6,41.6*
C[C@H](CO)N1C[C@H](C)[C@H](CN(C)C(=O)Nc2ccc(F)cc2)OCc2ccccc2-c2c(n(C)c3ccccc23)C1=O,.,41.0*,.,9.9,.,.,20.1
CC12CCC(=O)N1C(C(=O)Nc1nc3ccccc3s1)CS2 (centres undefined),2.0,-8.0,4.8,1.5,-9.0,-4.2,.
N#CC(C#N)=C1C=CC=CN1/C(=C\c1ccco1)C(=O)c1ccc(-c2ccccc2)cc1,.,44.0*,82.8*,0.4,.,.,50.6*
CS(=O)(=O)c1ccc(C(=O)OCC(=O)N2CCN(CCC3CCCCC3)CC2)cc1[N+](=O)[O-],.,54.2*,.,-6.3,.,.,71.2*
Cc1ccccc1CS(=O)(=O)c1nnc([C@H](Cc2ccccc2)NC(=O)OC(C)(C)C)o1,-0.1,64.5*,88.6*,-3.3,24.1,-4.1,58.2*
COc1ccccc1-c1noc(CCC(=O)Nc2cccc(C)c2)n1,-0.8,61.8*,21.1,-2.2,9.3,-4.3,-5.4
CC[C@@H]1C=C(C(=O)O)[C@H](c2ccc(C)cc2)N1S(=O)(=O)c1ccc(C)cc1,1.2,-1.1,-18.1,7.0,-2.8,-3.6,.
